≈ marks a conversion by molar mass, not a printed value.
Tests used:
Assay type in all cases: functional
Staphylococcus aureus [1] = assay: Antimicrobial activity against Staphylococcus aureus UFPEDA 01 at 300 ug/disk after 24 hrs by disk diffusion method; conditions: UFPEDA 01, 24 h, read-out: IZ
Summary of the method: (§1)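 Preliminary screen by disk diffusion. Paper disks (6 mm) holding 300 µg of compound were placed on agar plates inoculated with a standardized microbial suspension. DMSO-only disks served as negative controls. A mean inhibition zone below 7 mm was scored as no sensitivity. Values are means, n = 3.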

Candida albicans [2] = assay: Antimicrobial activity against Candida albicans UFPEDA 1007 at 300 ug/disk after 48 hrs by disk diffusion method; conditions: UFPEDA 1007, 48 h, read-out: IZ; summary of the method: as §1
Micrococcus luteus [3] = assay: Antimicrobial activity against Micrococcus luteus UFPEDA 06 after 20 hrs by twofold serial dilution technique; conditions: UFPEDA 06, 20 h
Summary of the method: (§2)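 MIC was determined by twofold serial dilution. Bacteria were tested in plates at 10⁵ CFU/plate and read after 20 h. C. albicans was tested in tubes at 10³ CFU/tube and read after 48 h. All incubations were at 35 °C. Medium plus DMSO served as the negative control.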

HEp-2 [4] = assay: Cytotoxicity against human Hep2 cells at 2.5 ug/mL after 72 hrs by MTT assay; conditions: HEp-2, 72 h, read-out: GI
Summary of the method: (§3)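 MTT antiproliferative assay. Cells were diluted to 10⁵ cells/mL in 96-well plates and preincubated for 24 h at 37 °C in humid 5% CO₂. Compounds or vincristine (reference) were then added. Formazan was dissolved and OD read at 540 nm, compared with medium-only control cells. Run in triplicate.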

Enterococcus faecalis [5] = assay: Antimicrobial activity against Enterococcus faecalis UFPEDA 138 at 300 ug/disk after 24 hrs by disk diffusion method; conditions: UFPEDA 138, 24 h, read-out: IZ; summary of the method: as §1
NCI-H292 [6] = assay: Cytotoxicity against human NCI-H292 cells at 1.25 ug/mL after 72 hrs by MTT assay; conditions: NCI-H292, 72 h, read-out: GI; summary of the method: as §3
Staphylococcus [7] = assay: Antimicrobial activity against coagulase-negative Staphylococcus H.A.M. 278 isolate after 20 hrs by twofold serial dilution technique; conditions: H.A.M. 278, 20 h; summary of the method: as §2
NCI-H292 [8] = assay: Cytotoxicity against human NCI-H292 cells at 2.5 ug/mL after 72 hrs by MTT assay; conditions: NCI-H292, 72 h, read-out: GI; summary of the method: as §3
Staphylococcus aureus [9] = assay: Antimicrobial activity against multidrug-resistant Staphylococcus aureus H.C. 20794 isolate after 20 hrs by twofold serial dilution technique; conditions: H.C. 20794, 20 h
Summary of the method: (§4)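 Twofold serial dilution MIC in agar plates against Gram-positive strains and multidrug-resistant clinical isolates. Inoculum applied was 10⁵ CFU/plate. Plates with culture medium plus DMSO served as negative control. MIC was read after incubation at 35 °C for 20 h.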

Enterococcus faecalis [10] = assay: Antimicrobial activity against multidrug-resistant Enterococcus faecalis H.C. 21944 isolate after 20 hrs by twofold serial dilution technique; conditions: H.C. 21944, 20 h; summary of the method: as §4
Staphylococcus aureus [11] = assay: Antimicrobial activity against multidrug-resistant Staphylococcus aureus H.C. 20489 isolate after 20 hrs by twofold serial dilution technique; conditions: H.C. 20489, 20 h; summary of the method: as §4
NCI-H292 [12] = assay: Cytotoxicity against human NCI-H292 cells at 5 ug/mL after 72 hrs by MTT assay; conditions: NCI-H292, 72 h, read-out: GI; summary of the method: as §3
Staphylococcus aureus [13] = assay: Antimicrobial activity against multidrug-resistant Staphylococcus aureus H.C. 21036 isolate after 20 hrs by twofold serial dilution technique; conditions: H.C. 21036, 20 h; summary of the method: as §4
Pseudomonas aeruginosa = assay: Antimicrobial activity against Pseudomonas aeruginosa UFPEDA 39 at 300 ug/disk after 24 hrs by disk diffusion method; conditions: UFPEDA 39, 24 h, read-out: IZ; summary of the method: as §1
HEp-2 [14] = assay: Cytotoxicity against human Hep2 cells at 10 ug/mL after 72 hrs by MTT assay; conditions: HEp-2, 72 h, read-out: GI; summary of the method: as §3
Staphylococcus aureus [15] = assay: Antimicrobial activity against Staphylococcus aureus UFPEDA 01 after 20 hrs by twofold serial dilution technique; conditions: UFPEDA 01, 20 h; summary of the method: as §4
Enterococcus faecalis [16] = assay: Antimicrobial activity against multidrug-resistant Enterococcus faecalis H.C. 24708 isolate after 20 hrs by twofold serial dilution technique; conditions: H.C. 24708, 20 h; summary of the method: as §4
Serratia marcescens = assay: Antimicrobial activity against Serratia marcescens UFPEDA 398 at 300 ug/disk after 24 hrs by disk diffusion method; conditions: UFPEDA 398, 24 h, read-out: IZ; summary of the method: as §1
Enterococcus faecalis [17] = assay: Antimicrobial activity against multidrug-resistant Enterococcus faecalis H.C. 21752 isolate after 20 hrs by twofold serial dilution technique; conditions: H.C. 21752, 20 h; summary of the method: as §4
Staphylococcus aureus [18] = assay: Antimicrobial activity against multidrug-resistant Staphylococcus aureus H.C. 20981 isolate after 20 hrs by twofold serial dilution technique; conditions: H.C. 20981, 20 h; summary of the method: as §4
HEp-2 [19] = assay: Cytotoxicity against human Hep2 cells at 1.25 ug/mL after 72 hrs by MTT assay; conditions: HEp-2, 72 h, read-out: GI; summary of the method: as §3
Staphylococcus aureus [20] = assay: Antimicrobial activity against multidrug-resistant Staphylococcus aureus H.C. 20905 isolate after 20 hrs by twofold serial dilution technique; conditions: H.C. 20905, 20 h; summary of the method: as §4
Bacillus subtilis [21] = assay: Antimicrobial activity against Bacillus subtilis UFPEDA 16 at 300 ug/disk after 24 hrs by disk diffusion method; conditions: UFPEDA 16, 24 h, read-out: IZ; summary of the method: as §1
HEp-2 [22] = assay: Cytotoxicity against human Hep2 cells at 5 ug/mL after 72 hrs by MTT assay; conditions: HEp-2, 72 h, read-out: GI; summary of the method: as §3
Micrococcus luteus [23] = assay: Antimicrobial activity against Micrococcus luteus UFPEDA 06 at 300 ug/disk after 24 hrs by disk diffusion method; conditions: UFPEDA 06, 24 h, read-out: IZ; summary of the method: as §1
[24] = test system: Mycolicibacterium smegmatis; assay: Antimicrobial activity against Mycobacterium smegmatis UFPEDA 71 at 300 ug/disk after 24 hrs by disk diffusion method; conditions: UFPEDA 71, 24 h, read-out: IZ; summary of the method: as §1
Staphylococcus aureus [25] = assay: Antimicrobial activity against multidrug-resistant Staphylococcus aureus H.C. 21141 isolate after 20 hrs by twofold serial dilution technique; conditions: H.C. 21141, 20 h; summary of the method: as §4
Enterococcus faecalis [26] = assay: Antimicrobial activity against Enterococcus faecalis UFPEDA 138 after 20 hrs by twofold serial dilution technique; conditions: UFPEDA 138, 20 h; summary of the method: as §2
NCI-H292 [27] = assay: Cytotoxicity against human NCI-H292 cells at 10 ug/mL after 72 hrs by MTT assay; conditions: NCI-H292, 72 h, read-out: GI; summary of the method: as §3
Bacillus subtilis [28] = assay: Antimicrobial activity against Bacillus subtilis UFPEDA 16 after 20 hrs by twofold serial dilution technique; conditions: UFPEDA 16, 20 h; summary of the method: as §2
Escherichia coli = assay: Antimicrobial activity against Escherichia coli UFPEDA 224 at 300 ug/disk after 24 hrs by disk diffusion method; conditions: UFPEDA 224, 24 h, read-out: IZ; summary of the method: as §1
Candida albicans [29] = assay: Antimicrobial activity against Candida albicans UFPEDA 1007 after 48 hrs by twofold serial dilution technique; conditions: UFPEDA 1007, 48 h; summary of the method: as §2
[30] = test system: Mycolicibacterium smegmatis; assay: Antimicrobial activity against Mycobacterium smegmatis UFPEDA 71 after 20 hrs by twofold serial dilution technique; conditions: UFPEDA 71, 20 h; summary of the method: as §2
Enterococcus faecalis [31] = assay: Antimicrobial activity against multidrug-resistant Enterococcus faecalis H.C. 24962 isolate after 20 hrs by twofold serial dilution technique; conditions: H.C. 24962, 20 h; summary of the method: as §4
Staphylococcus [32] = assay: Antimicrobial activity against coagulase-negative Staphylococcus H.A.M. 338 isolate after 20 hrs by twofold serial dilution technique; conditions: H.A.M. 338, 20 h; summary of the method: as §2

O=C1NC(=S)/C(=C/c2ccccc2Br)S1
zone of inhibition at 300 µg/disc (Staphylococcus aureus [1]): 25 mm
zone of inhibition at 300 µg/disc (Candida albicans [2]): 13 mm
MIC (Micrococcus luteus [3]): 16 µg/mL (≈ 53.3 µM)
inhibition of growth at 2.5 µg/mL (HEp-2 [4]): 10.3%
zone of inhibition at 300 µg/disc (Enterococcus faecalis [5]): 19 mm
inhibition of growth at 1.25 µg/mL (NCI-H292 [6]): 13.3%
MIC (Staphylococcus [7]): 2 µg/mL (≈ 6.66 µM)
inhibition of growth at 2.5 µg/mL (NCI-H292 [8]): 16.2%
MIC (Staphylococcus aureus [9]): 4 µg/mL (≈ 13.3 µM)
MIC (Enterococcus faecalis [10]): 16 µg/mL (≈ 53.3 µM)
MIC (Staphylococcus aureus [11]): 4 µg/mL (≈ 13.3 µM)
inhibition of growth at 5 µg/mL (NCI-H292 [12]): 22.9%
MIC (Staphylococcus aureus [13]): 4 µg/mL (≈ 13.3 µM)
zone of inhibition at 300 µg/disc (Pseudomonas aeruginosa): < 7 mm
inhibition of growth at 10 µg/mL (HEp-2 [14]): 21.2%
MIC (Staphylococcus aureus [15]): 4 µg/mL (≈ 13.3 µM)
MIC (Enterococcus faecalis [16]): 16 µg/mL (≈ 53.3 µM)
zone of inhibition at 300 µg/disc (Serratia marcescens): < 7 mm
MIC (Enterococcus faecalis [17]): 8 µg/mL (≈ 26.6 µM)
MIC (Staphylococcus aureus [18]): 4 µg/mL (≈ 13.3 µM)
inhibition of growth at 1.25 µg/mL (HEp-2 [19]): 3.14%
MIC (Staphylococcus aureus [20]): 4 µg/mL (≈ 13.3 µM)
zone of inhibition at 300 µg/disc (Bacillus subtilis [21]): 19 mm
inhibition of growth at 5 µg/mL (HEp-2 [22]): 16.2%
zone of inhibition at 300 µg/disc (Micrococcus luteus [23]): 18 mm
zone of inhibition at 300 µg/disc [24]: 21 mm
MIC (Staphylococcus aureus [25]): 16 µg/mL (≈ 53.3 µM)
MIC (Enterococcus faecalis [26]): 32 µg/mL (≈ 107 µM)
inhibition of growth at 10 µg/mL (NCI-H292 [27]): 36.9%
MIC (Bacillus subtilis [28]): 8 µg/mL (≈ 26.6 µM)
zone of inhibition at 300 µg/disc (Escherichia coli): < 7 mm
MIC (Candida albicans [29]): 32 µg/mL (≈ 107 µM)
MIC [30]: 32 µg/mL (≈ 107 µM)
MIC (Enterococcus faecalis [31]): 16 µg/mL (≈ 53.3 µM)
MIC (Staphylococcus [32]): 16 µg/mL (≈ 53.3 µM)

O=C1NC(=S)/C(=C/c2cccc(Br)c2)S1
zone of inhibition at 300 µg/disc (Staphylococcus aureus [1]): 28 mm
zone of inhibition at 300 µg/disc (Candida albicans [2]): 14 mm
MIC (Micrococcus luteus [3]): 8 µg/mL (≈ 26.6 µM)
inhibition of growth at 2.5 µg/mL (HEp-2 [4]): -1.82%
zone of inhibition at 300 µg/disc (Enterococcus faecalis [5]): 25 mm
inhibition of growth at 1.25 µg/mL (NCI-H292 [6]): 4.67%
MIC (Staphylococcus [7]): 64 µg/mL (≈ 213 µM)
inhibition of growth at 2.5 µg/mL (NCI-H292 [8]): 11.1%
MIC (Staphylococcus aureus [9]): 8 µg/mL (≈ 26.6 µM)
MIC (Enterococcus faecalis [10]): 16 µg/mL (≈ 53.3 µM)
MIC (Staphylococcus aureus [11]): 8 µg/mL (≈ 26.6 µM)
inhibition of growth at 5 µg/mL (NCI-H292 [12]): 22%
MIC (Staphylococcus aureus [13]): 16 µg/mL (≈ 53.3 µM)
zone of inhibition at 300 µg/disc (Pseudomonas aeruginosa): < 7 mm
inhibition of growth at 10 µg/mL (HEp-2 [14]): 23.6%
MIC (Staphylococcus aureus [15]): 4 µg/mL (≈ 13.3 µM)
MIC (Enterococcus faecalis [16]): 8 µg/mL (≈ 26.6 µM)
zone of inhibition at 300 µg/disc (Serratia marcescens): < 7 mm
MIC (Enterococcus faecalis [17]): 8 µg/mL (≈ 26.6 µM)
MIC (Staphylococcus aureus [18]): 16 µg/mL (≈ 53.3 µM)
inhibition of growth at 1.25 µg/mL (HEp-2 [19]): -5.3%
MIC (Staphylococcus aureus [20]): 16 µg/mL (≈ 53.3 µM)
zone of inhibition at 300 µg/disc (Bacillus subtilis [21]): 26 mm
inhibition of growth at 5 µg/mL (HEp-2 [22]): -1.04%
zone of inhibition at 300 µg/disc (Micrococcus luteus [23]): 29 mm
zone of inhibition at 300 µg/disc [24]: 25 mm
MIC (Staphylococcus aureus [25]): 32 µg/mL (≈ 107 µM)
MIC (Enterococcus faecalis [26]): 16 µg/mL (≈ 53.3 µM)
inhibition of growth at 10 µg/mL (NCI-H292 [27]): 42.4%
MIC (Bacillus subtilis [28]): 8 µg/mL (≈ 26.6 µM)
zone of inhibition at 300 µg/disc (Escherichia coli): < 7 mm
MIC (Candida albicans [29]): 64 µg/mL (≈ 213 µM)
MIC [30]: 16 µg/mL (≈ 53.3 µM)
MIC (Enterococcus faecalis [31]): 16 µg/mL (≈ 53.3 µM)
MIC (Staphylococcus [32]): 64 µg/mL (≈ 213 µM)
